Bioassay records as filed in PubChem BioAssay.
SENP8 block-1: blocks the human protease SENP8 | Q96LD8 | purified SENP8, Z-RLRGG-aminoluciferin cleavage, luminescence | inhibition, % at 10 µM | actives 1.2% (n = 330,000); in the data active = inhibition above about 50%
Target sequence (Q96LD8 whole entry, looked up): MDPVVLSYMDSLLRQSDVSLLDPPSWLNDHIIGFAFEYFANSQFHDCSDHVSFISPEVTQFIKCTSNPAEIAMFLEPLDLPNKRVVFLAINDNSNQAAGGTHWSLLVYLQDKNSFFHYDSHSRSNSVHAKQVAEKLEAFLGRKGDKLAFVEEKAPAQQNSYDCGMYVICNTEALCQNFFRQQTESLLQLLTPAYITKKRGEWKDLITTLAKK
SENP1 inh: SENP1 (human) catalytic domain inhibition. inhibition, % at 10 µM. actives 0.21% (n = 360,000). recombinant SENP1 catalytic domain, CyPet-SUMO1-YPet FRET cleavage. Q9P0U3. AID 624204;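 active = inhibition at least 30% at 10 µM, raw YFP signal under a set limit, fluorescence ratio 0.5 to 1.5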;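 also: 0% = enzyme with DMSO and 100% = no enzyme wells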
Target sequence (Q9P0U3 419-644 limits assumed): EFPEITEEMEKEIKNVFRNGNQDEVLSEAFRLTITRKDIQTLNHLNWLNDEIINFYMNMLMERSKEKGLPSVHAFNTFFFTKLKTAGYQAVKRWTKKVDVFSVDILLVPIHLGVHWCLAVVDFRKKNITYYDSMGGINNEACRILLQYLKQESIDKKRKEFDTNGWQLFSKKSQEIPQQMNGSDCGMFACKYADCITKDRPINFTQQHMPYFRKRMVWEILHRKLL
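Assay system: hSENP1 catalytic domain, recombinant. Amount: SENP1 enzyme, 20 pM final. Schedule: 50 min reaction, RT, dark. Technique: FRET, CFP and YFP emission. Control set: no-enzyme wells low, DMSO-plus-enzyme wells high control.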
SENP6 inh: inhibitors of human SENP6 protease. Q9GZR1. actives 1.8% (n = 330,000). AID 2599. Recombinant SENP6 catalytic domain, aminoluciferin luminescence. inhibition, % at 10 µM;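 active = inhibition above about 50% at the single tested dose, limit read from the data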;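 also: plate controls were DMSO wells with enzyme for no effect and DMSO wells lacking enzyme for full effect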
Platelet DG rel: modulates dense granule release in human platelets. inhibition, %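 (compounds screened at 7.5 µM in platelet-rich plasma)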. actives 0.22% (n = 300,000). human platelet-rich plasma, SFLLRN dense granule ATP release, luminescence. AID 1663;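 active = mean replicate score, as percent of positive control, at or above 50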
SENP7 block: inhibitors of human SENP7 protease. Q9BQF6. recombinant SENP7, Z-RLRGG-aminoluciferin luminescence, 40 min. inhibition, % at 5 µM. actives 1.5% (n = 330,000);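 active = inhibition above about 50% at the single test dose, limit read from the data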;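 also: plate controls were DMSO with enzyme for no effect and no enzyme buffer wells for full effect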
SENP8 block-2: SENP8 (human) protease inhibition | inhibition, % at 20 µM | recombinant SENP8, Nedd8 substrate fluorescence | actives 0.64% (n = 360,000); in the data active = inhibition mostly above about 40%, no sharp cut-off; inactive = mostly below about 27%
SENP8 confirm: human SENP8 inhibition, confirmed | shares compounds with SENP7 block | Recombinant SENP8, Z-RLRGG-aminoluciferin luminescence, 60 min | inhibition, % at 12.5 µM | actives 40% (n = 6,200) | AID 488912;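 active = mean inhibition across replicates above about 50%, limit read from the data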
SENP6 confirm: confirmation of human SENP6 protease inhibitors | shares compounds with SENP7 block | recombinant SENP6, Z-RLRGG-aminoluciferin luminescence | inhibition, % at 12.5 µM | actives 58% (n = 6,200) | AID 488915
SENP7 confirm: confirmation of human SENP7 protease inhibitors | shares compounds with SENP7 block | recombinant SENP7, Z-RLRGG-aminoluciferin luminescence, 40 min | inhibition, % at 12.5 µM | actives 69% (n = 6,200) | AID 488917
Casp3 SENP sel: inhibits human caspase-3 in SENP selectivity test; shares compounds with SENP7 block; purified caspase-3, Z-DEVD-aminoluciferin luminescence, 60 min; inhibition, % at 12.5 µM; actives 60% (n = 6,200); AID 488918;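 active = mean inhibition above about 50%, limit read from the data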;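 also: plate controls were enzyme with DMSO for no effect and wells without caspase-3 for full effect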
Target sequence (P42574 28-227 limits assumed): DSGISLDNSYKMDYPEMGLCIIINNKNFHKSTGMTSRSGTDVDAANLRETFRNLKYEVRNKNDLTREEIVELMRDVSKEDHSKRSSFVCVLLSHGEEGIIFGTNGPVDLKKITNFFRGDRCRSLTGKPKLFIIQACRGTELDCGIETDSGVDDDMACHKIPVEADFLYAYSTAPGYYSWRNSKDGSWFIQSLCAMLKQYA
SENP luc ctr: luminescence interference (SENP counter-screen) | Pre-incubated SENP8/Z-RLRGG-aminoluciferin, luciferase luminescence interference | inhibition, % at 12.5 µM | shares compounds with SENP7 block | actives 39% (n = 6,200);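 active = mean inhibition above about 50% when retested at one dose, limit read from the data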;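 also: plate controls were DMSO wells with completed reaction for no effect and substrate without enzyme for full effect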
* hit, by the source's call. Hits are enriched below; roughly 2.6% of the tested compounds scored in any of these assays.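 The calls were made as follows, unless noted: active = mean inhibition above about 50% in the one-dose retest (limit read from the data); inactive = the rest.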

For Oc1cccc(/C=N/Nc2cc(N3CCCC3)nc(N3CCCC3)n2)c1 the results were SENP8 block-1 10.0, SENP1 inh -18.0, SENP6 inh 56.8*, Platelet DG rel 5.6, SENP7 block 51.2*, SENP8 block-2 -26.8, SENP8 confirm 15.9, SENP6 confirm 65.9*, SENP7 confirm 27.0, Casp3 SENP sel 4.5 and SENP luc ctr 11.2.
COc1ccccc1C(=O)N=c1sc2c(C)ccc(OC)c2n1C was read as SENP8 block-1 44.0, SENP1 inh -12.7, SENP6 inh 57.9*, Platelet DG rel 3.1, SENP7 block 48.1, SENP8 block-2 -453.6, SENP8 confirm 19.3, SENP6 confirm 18.1, SENP7 confirm 25.5, Casp3 SENP sel 53.0* and SENP luc ctr 13.8.
Screening Nc1nc2cc(Br)ccc2o1 returned SENP1 inh 0.0 and SENP8 block-2 8.7.
COc1cccc(C(=O)Nc2nc3ccccc3s2)c1 was read as SENP8 block-1 85.8*, SENP1 inh -3.8, SENP6 inh 89.8*, Platelet DG rel -2.7, SENP7 block 91.4*, SENP8 block-2 -16.8, SENP8 confirm 90.5*, SENP6 confirm 91.0*, SENP7 confirm 98.8*, Casp3 SENP sel 83.3* and SENP luc ctr 59.5*.
Screening CC(=NNc1nc2ccccc2s1)c1ncccn1 returned SENP1 inh 2.7 and SENP8 block-2 17.5.
CCOC(=O)c1c(O)cc(C)cc1Nc1ccccc1 was read as SENP8 block-1 -2.6, SENP1 inh 20.1, SENP6 inh -5.5, Platelet DG rel -2.0, SENP7 block 1.3 and SENP8 block-2 -108.3.
Screening Cc1cccc(OCc2cc(-c3ccccc3)no2)c1C returned SENP8 block-1 54.8*, SENP1 inh -1.5, SENP6 inh 67.4*, Platelet DG rel -7.8, SENP7 block 66.6*, SENP8 block-2 19.3, SENP8 confirm 9.4, SENP6 confirm 42.9, SENP7 confirm 70.0*, Casp3 SENP sel 38.4 and SENP luc ctr 20.4.
COc1ccc(C(=O)NN/C(=N/S(=O)(=O)c2ccc(C)cc2)c2ccccc2)cc1 was read as SENP8 block-1 54.0*, SENP1 inh -0.2, SENP6 inh 87.7*, Platelet DG rel 15.1, SENP7 block 78.3*, SENP8 block-2 -152.0, SENP8 confirm 68.7*, SENP6 confirm 64.3*, SENP7 confirm 88.3*, Casp3 SENP sel 69.9* and SENP luc ctr 72.7*.
CCCC(=O)NC(C)c1nc(-c2ccc(C)cc2)no1 (stereo not drawn) was read as SENP8 block-1 -10.2, SENP1 inh 2.3, SENP6 inh -3.4, Platelet DG rel -8.0, SENP7 block 11.5 and SENP8 block-2 14.8.
Screening COc1ccc(-c2nn(-c3ccccc3C)cc2CNCc2cccnc2)cc1F returned SENP8 block-1 -5.4, SENP1 inh 1.4, SENP6 inh -5.7, Platelet DG rel -4.5, SENP7 block -8.1 and SENP8 block-2 5.0.
Screening CCOC(=O)c1oc2cccc(OC(C)=O)c2c1C returned SENP8 block-1 29.0, SENP1 inh 2.9, SENP6 inh 43.2, Platelet DG rel -5.0, SENP7 block 14.4 and SENP8 block-2 19.5.
For CCCC(=O)N1CCC1(C)C(=O)NS(=O)(=O)c1cccc(F)c1 (stereo not drawn) the results were SENP1 inh 3.0 and SENP8 block-2 19.2.
Screening CN(C)S(=O)(=O)c1ccc(C(=O)NNC(=O)C23CC4CC(CC(C4)C2)C3)cc1 returned SENP8 block-1 2.8, SENP1 inh -1.2, SENP6 inh -4.1, SENP7 block 4.9 and SENP8 block-2 -2.9.
COc1ccccc1C(=O)O/N=C(\N)c1ccccn1 was read as SENP8 block-1 37.9, SENP1 inh 4.4, SENP6 inh 52.5*, Platelet DG rel 2.7, SENP7 block 8.7, SENP8 block-2 15.1, SENP8 confirm 41.2, SENP6 confirm 29.6, SENP7 confirm 57.9*, Casp3 SENP sel 74.5* and SENP luc ctr 54.4*.
O=C(O)c1ccc(N/N=C/c2ccncc2)cc1 was read as SENP8 block-1 85.4*, SENP1 inh 0.8, SENP6 inh 90.0*, Platelet DG rel 10.1, SENP7 block 93.5*, SENP8 block-2 5.0, SENP8 confirm 91.4*, SENP6 confirm 92.6*, SENP7 confirm 99.9*, Casp3 SENP sel 87.5* and SENP luc ctr 93.6*.
Cc1ccc(C=C2C(=O)c3ccccc3C2=O)s1 was read as SENP8 block-1 80.8*, SENP1 inh 0.9, SENP6 inh 69.9*, Platelet DG rel 20.0, SENP7 block 91.9*, SENP8 block-2 39.7, SENP8 confirm 68.4*, SENP6 confirm 94.3*, SENP7 confirm 98.7*, Casp3 SENP sel 87.8* and SENP luc ctr 40.4.
For Cc1ccc(-c2cnc3c(Cl)c(C)nn3c2)cc1 the results were SENP8 block-1 68.2*, SENP1 inh 2.3, SENP6 inh 65.4*, Platelet DG rel 25.0, SENP7 block 93.6*, SENP8 block-2 4.1, SENP8 confirm 68.6*, SENP6 confirm 70.4*, SENP7 confirm 74.9*, Casp3 SENP sel 80.1* and SENP luc ctr 45.3.
Screening Cc1cc(CN2CCCCC2)oc1C(=O)O returned SENP8 block-1 -0.9, SENP1 inh -1.4, SENP6 inh -16.8, Platelet DG rel -2.7, SENP7 block -0.8 and SENP8 block-2 10.4.
`COc1cccc(C(=O)Nc2nc(C)cs2)c1` gave SENP8 block-1 16.6, SENP1 inh 2.6, SENP6 inh 52.3*, Platelet DG rel -2.4, SENP7 block 42.0, SENP8 block-2 15.3, SENP8 confirm 30.8, SENP6 confirm 31.8, SENP7 confirm 71.5*, Casp3 SENP sel 69.3* and SENP luc ctr 50.4*.
